Converted amounts (≈) assume the structure as drawn.
Experiments:
Type in all cases: functional
Micrococcus luteus = experiment: Antibacterial activity against Micrococcus luteus AUMC B-112 assessed as diameter of growth inhibition zone at 20 mg/ml at 28 degC after 48 hrs; conditions: AUMC B-112, 48 h, read-out: DIZ
Outline: (§1)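 Inocula: each bacterial strain grown 48 h in nutrient broth (30 ml per flask). For the assay, 1 ml microbial suspension and 15 ml nutrient agar were poured into each 10 cm Petri plate, compound solutions were applied, and the diameter of the inhibition zone was read.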

Serratia marcescens = experiment: Antibacterial activity against Serratia marcescens AUMC B-55 assessed as diameter of growth inhibition zone at 20 mg/ml at 28 degC after 48 hrs; conditions: AUMC B-55, 48 h, read-out: DIZ; outline: as §1
Pseudomonas aeruginosa = experiment: Antibacterial activity against Pseudomonas aeruginosa AUMC B-73 g assessed as diameter of growth inhibition zone at 20 mg/ml at 28 degC after 48 hrs; conditions: read-out: DIZ; outline: as §1
Escherichia coli = experiment: Antibacterial activity against Escherichia coli AUMC B-53 assessed as diameter of growth inhibition zone at 20 mg/ml at 28 degC after 48 hrs; conditions: AUMC B-53, 48 h, read-out: DIZ; outline: as §1
Bacillus cereus = experiment: Antibacterial activity against Bacillus cereus AUMC B-52 assessed as diameter of growth inhibition zone at 20 mg/ml at 28 degC after 48 hrs; conditions: AUMC B-52, 48 h, read-out: DIZ; outline: as §1
Staphylococcus aureus = experiment: Antibacterial activity against Staphylococcus aureus AUMC B-54 assessed as diameter of growth inhibition zone at 20 mg/ml at 28 degC after 48 hrs; conditions: AUMC B-54, 48 h, read-out: DIZ; outline: as §1
Geotrichum candidum = experiment: Antifungal activity against Geotrichum candidum AUMC 226 assessed as diameter of growth inhibition zone at 20 mg/ml at 28 degC after 7 days; conditions: AUMC 226, 168 h, read-out: DIZ
Outline: (§2)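 Inocula: each fungus grown 7 days in Sabouraud's dextrose broth (30 ml per flask). Plates were 10 cm Petri dishes with 1 ml microbial suspension and 15 ml Sabouraud's dextrose agar each. Compound solutions were applied and the diameter of the growth inhibition zone was recorded.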

[1] = system: Scopulariopsis brevicaulis; experiment: Antifungal activity against Scopulariopsis brevicaulis AUMC 729 assessed as diameter of growth inhibition zone at 20 mg/ml at 28 degC after 7 days; conditions: AUMC 729, 168 h, read-out: DIZ; outline: as §2
Fusarium oxysporum = experiment: Antifungal activity against Fusarium oxysporum AUMC 5119 assessed as diameter of growth inhibition zone at 20 mg/ml at 28 degC after 7 days; conditions: AUMC 5119, 168 h, read-out: DIZ; outline: as §2
Aspergillus flavus [2] = experiment: Antifungal activity against Aspergillus flavus AUMC 1276 assessed as diameter of growth inhibition zone at 20 mg/ml at 28 degC after 7 days; conditions: AUMC 1276, 168 h, read-out: DIZ; outline: as §2
Trichophyton rubrum [3] = experiment: Antifungal activity against Trichophyton rubrum AUMC 1804 assessed as diameter of growth inhibition zone at 20 mg/ml at 28 degC after 7 days; conditions: AUMC 1804, 168 h, read-out: DIZ; outline: as §2
Candida albicans = experiment: Antifungal activity against Candida albicans AUMC 418 assessed as diameter of growth inhibition zone at 20 mg/ml at 28 degC after 7 days; conditions: AUMC 418, 168 h, read-out: DIZ; outline: as §2
Aspergillus flavus [4] = experiment: Antifungal activity against Aspergillus flavus AUMC 3214 assessed as growth inhibition at 28 degC after 7 days
Trichophyton rubrum [5] = experiment: Antifungal activity against Trichophyton rubrum AUMC 1804 assessed as growth inhibition at 28 degC after 7 days

Structure (SMILES) | zone of inhibition at 20000 µg/mL (Micrococcus luteus) [mm] | zone of inhibition at 20000 µg/mL (Serratia marcescens) [mm] | zone of inhibition at 20000 µg/mL (Pseudomonas aeruginosa) [mm] | zone of inhibition at 20000 µg/mL (Escherichia coli) [mm] | zone of inhibition at 20000 µg/mL (Bacillus cereus) [mm] | zone of inhibition at 20000 µg/mL (Staphylococcus aureus) [mm] | zone of inhibition at 20000 µg/mL (Geotrichum candidum) [mm] | zone of inhibition at 20000 µg/mL [1] [mm] | zone of inhibition at 20000 µg/mL (Fusarium oxysporum) [mm] | zone of inhibition at 20000 µg/mL (Aspergillus flavus [2]) [mm] | zone of inhibition at 20000 µg/mL (Trichophyton rubrum [3]) [mm] | zone of inhibition at 20000 µg/mL (Candida albicans) [mm] | diameter of the inhibition zone (DIZ) (Aspergillus flavus [4]) [mm] | MIC (Aspergillus flavus [4]; Aspergillus flavus, AUMC 3214, 168 h) [µg/mL] | diameter of the inhibition zone (DIZ) (Trichophyton rubrum [5]) [mm] | MIC (Trichophyton rubrum [5]; Trichophyton rubrum, AUMC 1804, 168 h) [µg/mL]
O=C(N[C@H](CO)[C@H](O)c1ccc([N+](=O)[O-])cc1)C(Cl)Cl [CHLORAMPHENICOL] | 20 | 20 | 18 | 18 | 22 | 18 | – | – | – | – | – | – | – | – | – | –
Cc1nn(-c2ccccc2)c2nc3c(nc12)C(=O)c1ccccc1-3 | 0 | 0 | 0 | 10 | 0 | 8 | 0 | 0 | 0 | 0 | 0 | 0 | – | – | – | –
CCOC(=O)C1S/C(=N\N=C2/c3ccccc3-c3nc4c(nc32)c(C)nn4-c2ccccc2)NC1=O (stereo not given) | 0 | 0 | 8 | 8 | 0 | 8 | 10 | 0 | 0 | 13 | 30 | 0 | 10 | 2500 (≈ 5020 µM) | 16 | 300 (≈ 603 µM)
CCOC(=O)/C(C#N)=C1\c2ccccc2-c2nc3c(nc21)c(C)nn3-c1ccccc1 | 0 | 0 | 8 | 8 | 0 | 8 | 0 | 0 | 0 | 0 | 0 | 10 | – | – | – | –
Cc1nn(-c2ccccc2)c2nc3c(nc12)Cc1ccccc1-3 | 0 | 0 | 0 | 0 | 0 | 8 | 0 | 0 | 0 | 0 | 0 | 0 | – | – | – | –
Cc1nn(-c2ccccc2)c2nc3c(nc12)/C(=N/N)c1ccccc1-3 | 0 | 0 | 0 | 8 | 0 | 8 | 0 | 0 | 0 | 0 | 0 | 0 | – | – | – | –

Reference: ChEMBL document CHEMBL2331494, “First synthesis and biological evaluation of indeno[2,1-e]pyrazolo[3,4-b]pyrazin-5-one and related derivatives” (2013)
